≈ marks a conversion by molar mass, not a printed value. Calls of active or inactive are those of the source.
Key:
[1] = tested on: Mus musculus; experiment: Toxicity in PS mouse allografted with mouse P388 cells assessed as change in body weight at 3.1 ug/kg relative to control; type: organism-based; conditions: in vivo, 0.0031 mg/kg
Summary of the method: (§1)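 P388 (PS) leukemia in mice, 6 mice per dose group. Weight change is the difference in grams between treated and control animals. Survivors are recorded on toxicity day, normally 4 days after the first injection.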

[2] = tested on: Mus musculus; experiment: Toxicity in PS mouse allografted with mouse P388 cells assessed as change in body weight at 0.8 ug/kg relative to control; type: organism-based; conditions: in vivo, 0.0008 mg/kg
Summary of the method: (§2)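 PS (P388 leukemia) mice, six per dose group. Toxicity read as the difference in grams between the weights of treated and control animals.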

[3] = tested on: Mus musculus; experiment: Toxicity in PS mouse allografted with mouse P388 cells assessed as survival at 50 ug/kg after 4 days; type: organism-based; conditions: in vivo, 0.05 mg/kg, 96 h
Summary of the method: (§3)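 PS (P388) leukemic mice, six started per dose group. Toxicity scored as survivors on the toxicity day over the number of mice started. The toxicity day is normally 4 days after the first injection.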

[4] = tested on: Mus musculus; experiment: Toxicity in PS mouse allografted with mouse P388 cells assessed as survival at 100 ug/kg after 4 days; type: organism-based; conditions: in vivo, 0.1 mg/kg, 96 h; summary of the method: as §3
[5] = tested on: Mus musculus; experiment: Toxicity in PS mouse allografted with mouse P388 cells assessed as survival at 25 ug/kg after 4 days; type: organism-based; conditions: in vivo, 0.025 mg/kg, 96 h; summary of the method: as §3
[6] = tested on: Mus musculus; experiment: Toxicity in PS mouse allografted with mouse P388 cells assessed as survival at 12.5 ug/kg after 4 days; type: organism-based; conditions: in vivo, 0.0125 mg/kg, 96 h; summary of the method: as §3
[7] = tested on: Mus musculus; experiment: Toxicity in PS mouse allografted with mouse P388 cells assessed as survival at 6.2 ug/kg after 4 days; type: organism-based; conditions: in vivo, 0.0062 mg/kg, 96 h; summary of the method: as §3
[8] = tested on: Mus musculus; experiment: Toxicity in PS mouse allografted with mouse P388 cells assessed as survival at 3.1 ug/kg after 4 days; type: organism-based; conditions: in vivo, 0.0031 mg/kg, 96 h; summary of the method: as §3
[9] = tested on: Mus musculus; experiment: Toxicity in PS mouse allografted with mouse P388 cells assessed as survival at 1.6 ug/kg after 4 days; type: organism-based; conditions: in vivo, 0.0016 mg/kg, 96 h; summary of the method: as §3
[10] = tested on: Mus musculus; experiment: Toxicity in PS mouse allografted with mouse P388 cells assessed as survival at 0.8 ug/kg after 4 days; type: organism-based; conditions: in vivo, 0.0008 mg/kg, 96 h; summary of the method: as §3
[11] = tested on: Mus musculus; experiment: Toxicity in PS mouse allografted with mouse P388 cells assessed as survival at 200 ug/kg after 4 days; type: organism-based; conditions: in vivo, 0.2 mg/kg, 96 h; summary of the method: as §3
[12] = tested on: Mus musculus; experiment: Toxicity in PS mouse allografted with mouse P388 cells assessed as survival at 1.5 ug/kg after 4 days; type: organism-based; conditions: in vivo, 0.0015 mg/kg, 96 h; summary of the method: as §3
[13] = tested on: Mus musculus; experiment: Toxicity in PS mouse allografted with mouse P388 cells assessed as change in body weight at 100 ug/kg relative to control; type: organism-based; conditions: in vivo, 0.1 mg/kg; summary of the method: as §1
[14] = tested on: Mus musculus; experiment: Toxicity in PS mouse allografted with mouse P388 cells assessed as change in body weight at 50 ug/kg relative to control; type: organism-based; conditions: in vivo, 0.05 mg/kg; summary of the method: as §1
[15] = tested on: Mus musculus; experiment: Toxicity in PS mouse allografted with mouse P388 cells assessed as change in body weight at 25 ug/kg relative to control; type: organism-based; conditions: in vivo, 0.025 mg/kg; summary of the method: as §1
[16] = tested on: Mus musculus; experiment: Toxicity in PS mouse allografted with mouse P388 cells assessed as change in body weight at 12.5 ug/kg relative to control; type: organism-based; conditions: in vivo, 0.0125 mg/kg; summary of the method: as §1
[17] = tested on: Mus musculus; experiment: Toxicity in PS mouse allografted with mouse P388 cells assessed as change in body weight at 6.2 ug/kg relative to control; type: organism-based; conditions: in vivo, 0.0062 mg/kg; summary of the method: as §1
[18] = tested on: Mus musculus; experiment: Toxicity in PS mouse allografted with mouse P388 cells assessed as change in body weight at 200 ug/kg relative to control; type: organism-based; conditions: in vivo, 0.2 mg/kg; summary of the method: as §1
[19] = tested on: Mus musculus; experiment: Toxicity in PS mouse allografted with mouse P388 cells assessed as change in body weight at 1.5 ug/kg relative to control; type: organism-based; conditions: in vivo, 0.0015 mg/kg; summary of the method: as §2
[20] = tested on: P388; experiment: Antitumor activity against mouse P388 cells allografted in PS mouse assessed as median survival time at 100 ug/kg relative to control; type: functional
Summary of the method: (§4)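 P388 leukemia (PS) in mice, six mice started per dose group. Read-out is T/C: median survival time of the treated group divided by that of the untreated control group, expressed as a percent. The NIH protocol counts a compound as active when T/C > 125%.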

[21] = tested on: P388; experiment: Antitumor activity against mouse P388 cells allografted in PS mouse assessed as median survival time at 50 ug/kg relative to control; type: functional; summary of the method: as §4
[22] = tested on: P388; experiment: Antitumor activity against mouse P388 cells allografted in PS mouse assessed as median survival time at 25 ug/kg relative to control; type: functional; summary of the method: as §4
[23] = tested on: P388; experiment: Antitumor activity against mouse P388 cells allografted in PS mouse assessed as median survival time at 12.5 ug/kg relative to control; type: functional; summary of the method: as §4
[24] = tested on: P388; experiment: Antitumor activity against mouse P388 cells allografted in PS mouse assessed as median survival time at 6.2 ug/kg relative to control; type: functional; summary of the method: as §4
[25] = tested on: P388; experiment: Antitumor activity against mouse P388 cells allografted in PS mouse assessed as median survival time at 3.1 ug/kg relative to control; type: functional; summary of the method: as §4
[26] = tested on: P388; experiment: Antitumor activity against mouse P388 cells allografted in PS mouse assessed as median survival time at 0.8 ug/kg relative to control; type: functional; summary of the method: as §4
[27] = tested on: P388; experiment: Antitumor activity against mouse P388 cells allografted in PS mouse assessed as median survival time at 200 ug/kg relative to control; type: functional; summary of the method: as §4
[28] = tested on: P388; experiment: Antitumor activity against mouse P388 cells allografted in PS mouse assessed as median survival time at 1.5 ug/kg relative to control; type: functional; summary of the method: as §4
[29] = tested on: KB; experiment: Cytotoxicity against human KB cells; type: functional; conditions: read-out: ED50 (the source's name)
[30] = target: Tubulin (Homo sapiens) (UniProt P68371+Q9H4B7+P0DPH7+P68366+Q13509+Q71U36+P04350+Q3ZCM7+P07437+P68363+Q9BQE3+Q6PEY2+Q13885+Q9BVA1+Q9BUF5); experiment: Inhibition of brain tubulin polymerization (unknown origin) at 37 degC by spectrophotometry
[31] = tested on: Paracentrotus lividus; experiment: Antimitotic activity against sea urchin eggs assessed as drug level causing inhibition of mitosis; type: functional; conditions: Egg
[32] = tested on: Mus musculus; experiment: Toxicity in PS mouse allografted with mouse P388 cells assessed as change in body weight at 0.4 ug/kg relative to control; type: organism-based; conditions: in vivo, 0.0004 mg/kg; summary of the method: as §2
[33] = tested on: Mus musculus; experiment: Toxicity in PS mouse allografted with mouse P388 cells assessed as change in body weight at 0.2 ug/kg relative to control; type: organism-based; conditions: in vivo, 0.0002 mg/kg; summary of the method: as §2
[34] = tested on: Mus musculus; experiment: Toxicity in PS mouse allografted with mouse P388 cells assessed as survival at 0.4 ug/kg after 4 days; type: organism-based; conditions: in vivo, 0.0004 mg/kg, 96 h; summary of the method: as §3
[35] = tested on: Mus musculus; experiment: Toxicity in PS mouse allografted with mouse P388 cells assessed as survival at 0.2 ug/kg after 4 days; type: organism-based; conditions: in vivo, 0.0002 mg/kg, 96 h; summary of the method: as §3
[36] = tested on: Mus musculus; experiment: Toxicity in PS mouse allografted with mouse P388 cells assessed as survival at 6.3 ug/kg after 4 days; type: organism-based; conditions: in vivo, 0.0063 mg/kg, 96 h; summary of the method: as §3
[37] = tested on: Mus musculus; experiment: Toxicity in PS mouse allografted with mouse P388 cells assessed as survival at 1.1 ug/kg after 4 days; type: organism-based; conditions: in vivo, 0.0011 mg/kg, 96 h; summary of the method: as §3
[38] = tested on: Mus musculus; experiment: Toxicity in PS mouse allografted with mouse P388 cells assessed as change in body weight at 6.3 ug/kg relative to control; type: organism-based; conditions: in vivo, 0.0063 mg/kg; summary of the method: as §1
[39] = tested on: Mus musculus; experiment: Toxicity in PS mouse allografted with mouse P388 cells assessed as change in body weight at 1.1 ug/kg relative to control; type: organism-based; conditions: in vivo, 0.0011 mg/kg; summary of the method: as §1
[40] = tested on: P388; experiment: Antitumor activity against mouse P388 cells allografted in PS mouse assessed as median survival time at 0.4 ug/kg relative to control; type: functional; summary of the method: as §4
[41] = tested on: P388; experiment: Antitumor activity against mouse P388 cells allografted in PS mouse assessed as median survival time at 0.2 ug/kg relative to control; type: functional; summary of the method: as §4
[42] = tested on: P388; experiment: Antitumor activity against mouse P388 cells allografted in PS mouse assessed as median survival time at 6.3 ug/kg relative to control; type: functional; summary of the method: as §4
[43] = tested on: P388; experiment: Antitumor activity against mouse P388 cells allografted in PS mouse assessed as median survival time at 1.1 ug/kg relative to control; type: functional; summary of the method: as §4

Structure (SMILES)	Activity [1] [g]	Activity [2] [g]	Activity [3]	Activity [4]	Activity [5]	Activity [6]	Activity [8]	Activity [10]	Activity [13] [g]	Activity [14] [g]	Activity [15] [g]	Activity [16] [g]	T/C [20] [%]	T/C [21] [%]	T/C [22] [%]	T/C [23] [%]	T/C [25] [%]	T/C [26] [%]	EC50 [29] [ng/mL]	inhibition [30]	other results
COc1cc2cc(c1Cl)N(C)C(=O)C[C@H](OC(C)=O)[C@]1(C)O[C@H]1[C@H](C)[C@@H]1C[C@@](O)(NC(=O)O1)[C@H](OC)/C=C/C=C(\C)C2	-1	0	Non-toxic	Non-toxic	Non-toxic	Non-toxic	Non-toxic	Non-toxic	-0.6	-0.3	-1.2	0.3	230	183	173	158	133	110	0.0018 (≈ 0.00296 nM)	Active	Activity [7]: Non-toxic; Activity [9]: Non-toxic; Activity [11]: Non-toxic; Activity [12]: Non-toxic; Activity [17]: 0.5 g; Activity [18]: -3.7 g; Activity [19]: -1.1 g; T/C [24]: 150%; T/C [27]: 100%; T/C [28]: 150%; Activity [31]: 1 ×10⁻⁸ mol/L
COc1cc2cc(c1Cl)N(C)C(=O)/C=C/[C@]1(C)O[C@H]1[C@H](C)[C@@H]1C[C@@](O)(NC(=O)O1)[C@H](OC)/C=C/C=C(\C)C2	0.4	2.8	Non-toxic	Non-toxic	Non-toxic	Non-toxic	Non-toxic	Non-toxic	1	2.6	1.7	1	110	<80	<80	<80	90	90	25 (≈ 45.7 nM)	Active	Activity [32]: 2.5 g; Activity [33]: 2.1 g; Activity [34]: Non-toxic; Activity [35]: Non-toxic; Activity [36]: Non-toxic; Activity [37]: Non-toxic; Activity [38]: 0.3 g; Activity [39]: 2 g; T/C [40]: 90%; T/C [41]: 90%; T/C [42]: <80%; T/C [43]: 90%; Activity [31]: 1 µM
